# ChEMBL document CHEMBL4049410, “Novel benzimidazolyl tetrahydroprotoberberines: Design, synthesis, antimicrobial evaluation and multi-targeting exploration” (2017)
# Activity calls are given as the source filed them. The calls are words filed in the database; no cut-off is given here.
# How the values were obtained:
# Staphylococcus aureus [1] = assay: Antibacterial activity against methicillin-resistant Staphylococcus aureus N315 after 24 hrs by two-fold serial dilution assay; type: functional; details: Staphylococcus aureus, N315, 24 h; read-out: MIC
# Bacillus subtilis = assay: Antibacterial activity against Bacillus subtilis after 24 hrs by two-fold serial dilution assay; type: functional; details: Bacillus subtilis, 24 h; read-out: MIC
# Procedure, shortened: (§1)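 Twofold serial broth dilution following NCCLS guidance, with Chloromycin, Norfloxacin and Fluconazole as positive controls. MIC in μM is the lowest concentration giving complete inhibition of visible bacterial or fungal growth.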
# Micrococcus luteus = assay: Antibacterial activity against Micrococcus luteus ATCC 4698 after 24 hrs by two-fold serial dilution assay; type: functional, NCTC 2665; details: Micrococcus luteus, NCTC 2665, 24 h; read-out: MIC; procedure, shortened: as §1
# Staphylococcus aureus [2] = assay: Antibacterial activity against Staphylococcus aureus ATCC 25923 after 24 hrs by two-fold serial dilution assay; type: functional; details: Staphylococcus aureus, ATCC 25923, 24 h; read-out: MIC; procedure, shortened: as §1
# Escherichia coli [3] = assay: Antibacterial activity against Escherichia coli JM109 after 24 hrs by two-fold serial dilution assay; type: functional; details: Escherichia coli, JM109, 24 h; read-out: MIC; procedure, shortened: as §1
# Escherichia coli [4] = assay: Antibacterial activity against Escherichia coli DH52 after 24 hrs by two-fold serial dilution assay; type: functional; details: Escherichia coli, DH52, 24 h; read-out: MIC; procedure, shortened: as §1
# Shigella dysenteriae = assay: Antibacterial activity against Shigella dysenteriae after 24 hrs by two-fold serial dilution assay; type: functional; details: Shigella dysenteriae, 24 h; read-out: MIC
# Pseudomonas aeruginosa = assay: Antibacterial activity against Pseudomonas aeruginosa after 24 hrs by two-fold serial dilution assay; type: functional; details: Pseudomonas aeruginosa, 24 h; read-out: MIC; procedure, shortened: as §1
# Salmonella typhi = assay: Antibacterial activity against Bacillus typhi after 24 hrs by two-fold serial dilution assay; type: functional, Salmonella enterica subsp. enterica serovar Typhi; details: Salmonella enterica, 24 h; read-out: MIC
# Proteus vulgaris = assay: Antibacterial activity against Bacillus proteus ATCC 13315 after 24 hrs by two-fold serial dilution assay; type: functional; details: Proteus vulgaris, ATCC 13315, 24 h; read-out: MIC; procedure, shortened: as §1
# Pichia norvegensis = assay: Antifungal activity against Candida mycoderma after 24 hrs by two-fold serial dilution assay; type: functional; details: Pichia norvegensis, 24 h; read-out: MIC; procedure, shortened: as §1
# Cyberlindnera jadinii = assay: Antifungal activity against Candida utilis after 24 hrs by two-fold serial dilution assay; type: functional; details: Williopsis jadinii, 24 h; read-out: MIC; procedure, shortened: as §1
# Saccharomyces cerevisiae = assay: Antifungal activity against Saccharomyces cerevisiae after 24 hrs by two-fold serial dilution assay; type: functional; details: Saccharomyces cerevisiae, 24 h; read-out: MIC; procedure, shortened: as §1
# Aspergillus flavus = assay: Antifungal activity against Aspergillus flavus after 24 hrs by two-fold serial dilution assay; type: functional; details: Aspergillus flavus, 24 h; read-out: MIC; procedure, shortened: as §1
# Candida albicans = assay: Antifungal activity against Candida albicans ATCC 76615 after 24 hrs by two-fold serial dilution assay; type: functional; details: Candida albicans, ATCC 76615, 24 h; read-out: MIC; procedure, shortened: as §1
# Staphylococcus aureus [5] = assay: Antibacterial activity against methicillin-resistant Staphylococcus aureus N315 after 15 serial passages by two-fold serial dilution assay; type: functional
# Procedure, shortened: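 Resistance-development test in MRSA. Cultures were propagated with fresh medium and serially diluted test agent, and the MIC was redetermined every 24 h. Parallel cultures were exposed to 2-fold dilutions of Chloromycin and Norfloxacin as positive controls. MIC was the lowest concentration giving complete growth inhibition.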
# [6] = Binding affinity to DNA (unknown origin) assessed as hyperchromic effect up to 1.4 x 10^-5mol/L by UV-Visible absorption spectroscopy
# Procedure, shortened: (§2)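 Calf thymus DNA is held at a fixed concentration, quantified by A260 (ε260 = 6600 L mol⁻¹ cm⁻¹, per phosphate) and checked for A260/A280 > 1.8. It is titrated with increasing compound in Tris-HCl pH 7.4 at 290 K. UV-vis spectra are recorded, following absorbance at 260 nm. The binding constant K is derived from a linear fit (R, SD reported).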
# [7] = Binding affinity to DNA (unknown origin) by UV-Visible absorption spectroscopy; procedure, shortened: as §2
# Bos taurus [8] = species on record: Bos taurus; assay: Inhibition of neutral red binding to calf thymus DNA up to 1.4 x 10^-5mol/L by UV-Visible absorption spectroscopy
# Bos taurus [9] = species on record: Bos taurus; assay: Induction of calf thymus DNA intercalation assessed as protection of compound quenching from iodide ion by fluorescence assay (reference value: 104.52 L/mol)
# Escherichia coli [10] = assay: Induction of Escherichia coli pBR322 DNA cleavage assessed as conversion of covalently closed circular DNA to open circular form and linear form of DNA by agarose gel electrophoresis method
# Procedure, shortened: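 Supercoiled pBR322 plasmid is incubated with compound at 25, 50 and 75 μM alongside a DNA-only control at 37 °C, pH 7.0. Products are resolved by gel electrophoresis, scoring conversion of Form I to Form II (nicked) and Form III (linear).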
Compound,MIC (Staphylococcus aureus [1]) [µM],MIC (Bacillus subtilis) [µM],MIC (Micrococcus luteus) [µM],MIC (Staphylococcus aureus [2]) [µM],MIC (Escherichia coli [3]) [µM],MIC (Escherichia coli [4]) [µM],MIC (Shigella dysenteriae) [µM],MIC (Pseudomonas aeruginosa) [µM],MIC (Salmonella typhi) [µM],MIC (Proteus vulgaris) [µM],MIC (Pichia norvegensis) [µM],MIC (Cyberlindnera jadinii) [µM],MIC (Saccharomyces cerevisiae) [µM],MIC (Aspergillus flavus) [µM],MIC (Candida albicans) [µM],also measured
CCCCCCCCCCCCn1c(-c2cc(OC)c(O)c3c2CC2c4cc5c(cc4CCN2C3)OCO5)nc2ccccc21 (stereo unspecified),175,35,105,26.2,26.2,87.5,175,17.5,8.7,5.5,3.3,17.5,70,43.8,5.5,
COc1cc(-c2nc3ccccc3[nH]2)c2c(c1O)CN1CCc3cc4c(cc3C1C2)OCO4 (stereo unspecified),121,48.3,242,580,60.4,96.7,96.7,145,48.3,242,60.4,242,48.3,72.5,483,
COc1ccc2cc3[n+](cc2c1OC)CCc1cc2c(cc1-3)OCO2 [BERBERINE],230,1150,1380,1380,1380,1150,1150,574,459,688,287,574,287,1150,918,
COc1ccc(Cn2c(-c3cc(OC)c(O)c4c3CC3c5cc6c(cc5CCN3C4)OCO6)nc3ccccc32)cc1 (stereo unspecified),57,19,57,47.5,38,95,57,38,47.5,47.5,57,57,38,23.8,38,
COc1ccc2c(c1O)CN1CCc3cc4c(cc3C1C2)OCO4 (stereo unspecified),1310,1570,1570,787,656,1570,1570,787,787,1310,164,1050,1570,656,524,
COc1cc(-c2nc3ccccc3n2Cc2ccc(Cl)c(Cl)c2)c2c(c1O)CN1CCc3cc4c(cc3C1C2)OCO4 (stereo unspecified),22.2,22.2,107,35.5,44.4,44.4,44.4,35.5,53.3,22.2,53.3,44.4,26.6,88.8,44.4,
CCCn1c(-c2cc(OC)c(O)c3c2CC2c4cc5c(cc4CCN2C3)OCO5)nc2ccccc21 (stereo unspecified),55.2,110,110,44.1,110,110,265,66.2,27.6,22.1,13.8,27.6,132,66.2,22.1,
CCn1c(-c2cc(OC)c(O)c3c2CC2c4cc5c(cc4CCN2C3)OCO5)nc2ccccc21 (stereo unspecified),14.2,34.1,28.4,28.4,28.4,136,136,68.2,14.2,56.8,56.8,34.1,22.7,56.8,17,
COc1cc(-c2nc3cc(F)ccc3[nH]2)c2c(c1O)CN1CCc3cc4c(cc3C1C2)OCO4 (stereo unspecified),17.4,4.4,46.4,58,8.7,23.2,17.4,11.6,14.5,69.6,8.7,14.5,8.7,58,58,Activity (Staphylococcus aureus [5]): Active; Activity [6]: Active; K [7]: 2.87 ×10⁴ L/mol; inhibition (Bos taurus [8]): Active; KSV (Bos taurus [9]): 87.7 L/mol; Activity (Escherichia coli [10]): Dose-dependent effect
